Key:
Format in all cases: functional
Cavia porcellus [1] = species on record: Cavia porcellus; experiment: Concentration needed to elicit a 75% increase beyond control in coronary flow in ''Langendorff'', guinea pig heart (in vitro)
Summary of the method: (§1)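 Isolated Langendorff-perfused guinea pig hearts infused with a range of drug concentrations; force (g), rate (beats/min) and coronary flow (mL/min) recorded. A linear regression of percent-control flow gives C175, the micromolar concentration raising flow to 175% of control, reported only if within the tested range. Raw data analysed by paired t tests.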

Cavia porcellus [2] = species on record: Cavia porcellus; experiment: Concentration needed to achieve a 75% increase in coronary blood flow in 'Langendorff', guinea pig heart (in vitro Negative inotropic potency); summary of the method: as §1
Cavia porcellus [3] = species on record: Cavia porcellus; experiment: Concentration needed to achieve a 75% increase in coronary blood flow in 'Langendorff', guinea pig heart (in vitro negative inotropic activity); summary of the method: as §1
Rattus norvegicus [4] = experiment: Ability to lower blood pressure in the spontaneously hypertensive rat (SHR) at 1 mg/kg (p.o.); settings: route oral
Summary of the method: (§2)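 Spontaneously hypertensive rats dosed orally at the stated dose; read-out is the maximum fall in blood pressure (mmHg), with significance shown as P.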

Oryctolagus cuniculus [5] = species on record: Oryctolagus cuniculus; experiment: Inhibition of [Ca2+] influx in response to a stimulus of KCL (60 uM) expressed as percent change from control
Summary of the method: (§3)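 Test compounds at 10 μM; tension and calcium influx each expressed as % change from control, measured against KCl ([…]) or NE (10 μM) stimulus.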

Oryctolagus cuniculus [6] = species on record: Oryctolagus cuniculus; experiment: In vitro inhibition of development of isometric tension, in response to KCl (60 uM) in rabbit aorta expressed as percent change from control; summary of the method: as §3
Rattus norvegicus [7] = experiment: Ability to lower blood pressure in the spontaneously hypertensive rat (SHR) at 10 mg/kg (p.o.); settings: route oral; summary of the method: as §2
Oryctolagus cuniculus [8] = species on record: Oryctolagus cuniculus; experiment: In vitro inhibition of development of isometric tension, in response to norepinephrine (NE, 10 uM) in rabbit aorta expressed as percent change from control; summary of the method: as §3
Oryctolagus cuniculus [9] = species on record: Oryctolagus cuniculus; experiment: Inhibition of [Ca2+] influx in response to a stimulus of norepinephrine (NE, 10 uM) expressed as percent change from control; summary of the method: as §3
Rattus norvegicus [10] = experiment: Ability to lower blood pressure in the spontaneously hypertensive rat (SHR) at 100 mg/kg (p.o.); settings: route oral
Summary of the method: (§4)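 Spontaneously hypertensive rats were given a single oral dose of the compound. The read-out was the maximum fall in blood pressure, in mmHg, after that dose. A P value for significance was reported with each value.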

Rattus norvegicus [11] = experiment: Ability to lower blood pressure in the spontaneously hypertensive rat (SHR) at 29 mg/kg (p.o.); settings: route oral; summary of the method: as §4

SMILES	C175 (Cavia porcellus [1])	P (Ei) (Cavia porcellus [2])	Contractile force, % of control (Cavia porcellus [3])	Max fall in blood pressure (Rattus norvegicus [4])	Change (Oryctolagus cuniculus [5])	Change (Oryctolagus cuniculus [6])	Max fall in blood pressure (Rattus norvegicus [7])	Change (Oryctolagus cuniculus [8])	Change (Oryctolagus cuniculus [9])	Max fall in blood pressure (Rattus norvegicus [10])	Max fall in blood pressure (Rattus norvegicus [11])
COc1ccc(C#Cc2ccccc2)c(CC(C)N(C)CCc2ccc(OC)c(OC)c2)c1 (stereo not drawn)	0.025 µM	<0.05	70%	53 mmHg							
COc1cc(CCNC(C)Cc2cc(OC)ccc2C#Cc2ccccc2)cc(OC)c1 (stereo not drawn)	0.00075 µM	0.026	120%		-42%	-15%	36 mmHg	-13%	-23%		
COc1ccc(C#Cc2ccccc2)c(CC(C)N(C)CCc2ccc(Cl)c(Cl)c2)c1 (stereo not drawn)	0.004 µM	>0.5	90%	67 mmHg							
COc1ccc(C#Cc2ccccc2)c(CCCN(C)CCc2ccc(OC)c(OC)c2)c1	3 µM	<0.05	85%							62 mmHg	
CCCCC#Cc1ccc(OC)cc1CCCN(C)CCc1ccc(OC)c(OC)c1	0.2 µM	>0.5	100%							35 mmHg	
COc1ccc(C#Cc2ccc([S+](C)[O-])cc2)c(CC(C)N(C)CCc2ccc(OC)c(OC)c2)c1 (stereo not drawn)	3 µM	<0.001	10%								29 mmHg
